Laboratory results as given in ChEMBL document CHEMBL4229456, “Salicylic Acid Derivatives Inhibit Oxalate Production in Mouse Hepatocytes with Primary Hyperoxaluria Type 1” (J Med Chem, 2018).

Assays:
[1] = target: T1, 2-Hydroxyacid oxidase 1 (Mus musculus) (UniProt Q9WU19); test: Inhibition of mouse recombinant glycolate oxidase expressed in Escherichia coli at 25 uM using glycolate as substrate after 1 min by sulfonated DCIP dye-based assay relative to control
T1 sequence (whole entry): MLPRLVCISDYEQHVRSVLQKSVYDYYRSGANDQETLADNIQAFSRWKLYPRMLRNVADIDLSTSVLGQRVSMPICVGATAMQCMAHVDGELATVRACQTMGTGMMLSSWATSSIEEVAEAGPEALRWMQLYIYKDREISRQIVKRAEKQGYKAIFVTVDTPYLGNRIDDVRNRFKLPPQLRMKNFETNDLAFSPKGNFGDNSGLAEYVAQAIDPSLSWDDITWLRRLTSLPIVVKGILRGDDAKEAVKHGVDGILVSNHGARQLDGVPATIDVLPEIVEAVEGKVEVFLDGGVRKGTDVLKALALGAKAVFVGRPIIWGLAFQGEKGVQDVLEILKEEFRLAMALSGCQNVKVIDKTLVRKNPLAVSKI

2-Hydroxyacid oxidase 1 [2] = target: T2, 2-Hydroxyacid oxidase 1 (Mus musculus, UniProt Q9WU19); test: Inhibition of mouse recombinant glycolate oxidase expressed in Escherichia coli using glycolate as substrate by sulfonated DCIP dye-based assay
T2 sequence (Q9WU19 whole entry): T1 sequence (whole entry)
In short: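 Purified recombinant mGO (10 µL at 0.1 µg/µL) with saturating glycolate (22.2 mM) in 50 mM potassium phosphate pH 7. Compound at 0.2 µM–0.2 mM; H2O2 detected by HRP-coupled sulfonated DCIP/4-aminoantipyrine dye at 515 nm. IC50 from nonlinear dose-response fitting.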

[3] = target: T1, 2-Hydroxyacid oxidase 1 (Mus musculus); test: Inhibition of glycolate oxidase in C57BL/6 Agxt1-/- mouse hepatocytes using glycolate as substrate assessed as relative oxalate level at 10 uM after 24 hrs; assay type: cell-based
In short: (§1)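 Primary Agxt1-/- mouse hepatocytes in 6-well plates, serum-free Williams E with 5 mM glycolate, treated with 10 µM compound. Excreted oxalate measured 24 h later by oxalate oxidase–HRP colorimetric kit (595 nm) and expressed relative to untreated control. Mean ± SD, n = 3, one-way ANOVA.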

[4] = target: T1, 2-Hydroxyacid oxidase 1 (Mus musculus); test: Inhibition of glycolate oxidase in C57BL/6 Agxt1-/- mouse hepatocytes using glycolate as substrate assessed as reduction in oxalate production at 10 uM after 24 hrs; assay type: cell-based; in short: as §1
Mus musculus = test: Reduction in urine oxalate levels in Agxt1-/- mouse model at 110 mg/kg administered via oral gavage measured after 24 hrs post treatment for 11 days relative to control; assay type: functional; design: scale not given: the % may be the effect or the level left
2-Hydroxyacid oxidase 1 [5] = target: T2, 2-Hydroxyacid oxidase 1; test: Inhibition of glycolate oxidase in mouse Agxt1-/- hepatocytes using glycolate as substrate assessed as reduction in oxalate production after 72 hrs by sulfonated-DCIP dye-based assay; assay type: cell-based
2-Hydroxyacid oxidase 1 [6] = target: T2, 2-Hydroxyacid oxidase 1; test: Inhibition of glycolate oxidase in mouse Agxt1-/- hepatocytes using glycolate as substrate assessed as reduction in oxalate production after 48 hrs by sulfonated-DCIP dye-based assay; assay type: cell-based
2-Hydroxyacid oxidase 1 [7] = target: T2, 2-Hydroxyacid oxidase 1; test: Inhibition of glycolate oxidase in mouse Agxt1-/- hepatocytes using glycolate as substrate assessed as reduction in oxalate production after 24 hrs by sulfonated-DCIP dye-based assay; assay type: cell-based
2-Hydroxyacid oxidase 1 [8] = target: T2, 2-Hydroxyacid oxidase 1; test: Inhibition of mouse N-terminal His-tagged glycolate oxidase expressed in BL21(DE3) Escherichia coli using glycolate as substrate by Cornish-Bowden plot analysis
In short: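 Recombinant mouse GO came from E. coli carrying a pET15b Hao1 vector and was purified by affinity chromatography. Glycolate oxidation was run in 50 mM potassium phosphate pH 7. H2O2 was coupled through HRP with sulfonated DCIP/4-aminoantipyrine and read at 515 nm. Inhibitor and substrate concentrations were varied at constant enzyme, and Ki was taken from the line intersection in Cornish-Bowden and Dixon plots.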

[9] = target: T1, 2-Hydroxyacid oxidase 1 (Mus musculus); test: Inhibition of glycolate oxidase in C57BL/6 Agxt1-/- mouse hepatocytes using glycolate as substrate assessed as relative oxalate level at 12.5 uM after 24 hrs; assay type: cell-based
In short: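 Primary hepatocytes were isolated from male C57BL/6 Agxt1-/- mouse liver by in situ collagenase perfusion. They were plated at 3.0x10^5 cells/well in supplemented Williams E with 5% FBS, then switched after 5 h to serum-free medium and treated in the presence of 5 mM glycolate. Medium was collected at 24 h, or 48 and 72 h for dose-response. Oxalate was read by oxalate oxidase/HRP (MBTH/DMAB) at 595 nm relative to control.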

SMILES	inhibition [1]	IC50 (2-Hydroxyacid oxidase 1 [2])	fold change (FC) [3]	other results
O=C(O)c1ccc(-c2ccc(C(=O)O)c(O)c2)o1	0%	–	–	–
O=C(O)c1cc(-c2ccc(OCc3ccccc3)cc2)ccc1O	70.9%	14.8 µM	0.8	–
O=C(O)c1cc(-c2ccccc2COc2cccc(C(F)(F)F)c2)ccc1O	96.2%	3.5 µM	0.68	inhibition [4]: 30%
COc1cccc(-c2ccc(C(=O)O)c(O)c2)c1	50.9%	19.5 µM	0.83	–
O=C(O)c1cc(-c2ccc(CO)o2)ccc1O	98%	4.6 µM	0.88	–
COc1ccc(COc2ccc(-c3ccc(O)c(C(=O)O)c3)cc2)cc1	83.8%	9.5 µM	1.07	–
O=C(O)c1cc(-c2ccsc2)ccc1O	25.2%	–	0.94	–
O=Cc1ccc(-c2cccc(C(=O)O)c2)o1	22.7%	–	0.86	–
Cn1nccc1-c1ccc(C(=O)O)c(O)c1	16.2%	–	0.93	–
O=C(O)c1ccc(-c2ccoc2)cc1O	22.8%	–	1.02	–
O=Cc1ccc(-c2ccc(C(=O)O)c(O)c2)s1	28.7%	–	1	–
O=Cc1ccc(-c2ccc(O)cc2)o1	24.2%	–	0.32	–
O=C(O)c1ccc(-c2ccco2)cc1O	35.8%	39.3 µM	0.87	–
O=C(O)c1cc(Sc2nnnn2-c2ccccc2)c2ccccc2c1O	75.3%	11.1 µM	0.99	–
O=Cc1ccc(-c2ccc3cc(O)c(C(=O)O)cc3c2)o1	26.2%	–	–	–
COc1ccc(COc2ccc(-c3ccc(C(=O)O)c(O)c3)cc2)cc1	65%	13.8 µM	0.9	–
O=C(O)c1ccc(-c2cccs2)cc1O	35.4%	32.5 µM	0.74	–
O=C(O)c1cc(-c2cccs2)ccc1O	30%	39.5 µM	0.82	–
CC(=O)c1ccc(-c2ccc(C(=O)O)c(O)c2)s1	28.1%	–	0.89	–
O=C(O)c1nnsc1Sc1ccc(Cl)cc1	34.8%	43.5 µM	–	Activity (Mus musculus): 30 - 50%; EC50 (2-Hydroxyacid oxidase 1 [5]): 34 µM; EC50 (2-Hydroxyacid oxidase 1 [6]): 33 µM; EC50 (2-Hydroxyacid oxidase 1 [7]): 25.3 µM; IC50 (2-Hydroxyacid oxidase 1 [8]): 43.5 µM; Ki (2-Hydroxyacid oxidase 1 [8]): 20.3 µM; fold change (FC) [9]: 0.63
O=C(O)c1ccc(-c2ccc(CO)o2)cc1O	85.7%	7.9 µM	0.88	–
O=C(O)c1ccc(-c2ccccc2COc2cccc(C(F)(F)F)c2)cc1O	98.6%	4.4 µM	0.62	inhibition [4]: 30%
O=Cc1ccc(-c2ccc(C(=O)O)c(CO)c2)o1	0%	–	0.98	–
O=C(O)c1ccc(-c2ccncc2)cc1O	22.7%	–	0.88	–
O=C(O)c1cc(-c2ccccc2COc2cc(F)cc(F)c2)ccc1O	84.5%	5.8 µM	0.92	–
N[C@@H](CCC(=O)Nc1ccc(O)c(C(=O)O)c1)C(=O)O	7.8%	–	–	–

SMILES	inhibition [1]	IC50 (2-Hydroxyacid oxidase 1 [2])	fold change (FC) [3]	other results
Nc1ccc(O)c(C(=O)O)c1 [MESALAMINE]	71.9%	7.8 µM	0.88	–
Nc1ccc(C(=O)O)c(O)c1	14.9%	–	–	–
O=C(O)c1ccc(-c2ccc(OCc3ccccc3)cc2)cc1O	83.4%	10.4 µM	1.11	–
O=Cc1ccc(-c2ccc(O)c(C(=O)O)c2)s1	52.1%	9.4 µM	0.93	–
O=C(O)c1cnc2cc(Cl)ccc2c1O	24.8%	–	–	–
O=C(O)c1cc2cc(Br)ccc2cc1O	42.3%	39.9 µM	0.99	–
O=C(O)c1cc2ccccc2c(/N=N/c2cc(C(F)(F)F)ccc2Cl)c1O	47.4%	–	0.91	–
O=C(O)c1cccc(F)c1O	13.5%	–	–	–
COc1cc(-c2ccc(C=O)o2)ccc1C(=O)O	0%	–	0.82	–
O=C(O)c1ccccc1O	18.5%	–	–	–
O=C(O)c1cc(-c2ccoc2)ccc1O	26.6%	–	0.89	–
CC(=O)c1ccc(O)c(C(=O)O)c1	22.1%	–	–	–
Cc1ccc(-c2ccc(C(=O)O)c(O)c2)s1	28.7%	–	0.95	–
O=C(O)c1ccc(-c2ccccc2COc2cc(F)cc(F)c2)cc1O	77.7%	8.3 µM	0.72	–
O=C(O)c1ccc(-c2ccc(O)cc2)cc1O	61.3%	13.5 µM	0.82	–
O=C(O)c1ccc(-c2ccsc2)cc1O	41.4%	21.6 µM	0.99	–
COC(=O)c1ccc(-c2ccc(C=O)o2)cc1OC	17.5%	–	0.9	–
O=Cc1ccc(-c2ccc(C(=O)O)c(O)c2)o1	82.8%	34.5 µM	0.88	–
O=C(O)c1ccc(-c2ccc(O)c(C(=O)O)c2)o1	0%	–	0.68	inhibition [4]: 30%
O=C(O)c1cc([N+](=O)[O-])c(-c2ccco2)cc1O	5.9%	–	0.86	–
Cc1ccc(/N=N/c2cc(C(=O)O)cc3ccccc23)c(S(=O)(=O)O)c1	1.5%	–	–	–
O=C(O)c1cc2ccccc2c(/N=N/c2c(O)cc(S(=O)(=O)O)c3ccccc23)c1O	75.1%	–	1.11	–
O=C(O)c1ccc(-c2ccc([N+](=O)[O-])cc2)cc1O	41.9%	19.7 µM	0.91	–
O=C(O)c1cc(Oc2ccc([N+](=O)[O-])cc2)c2ccccc2c1O	96.3%	2.9 µM	0.77	–
O=C(O)c1ccc(Cl)cc1O	20.8%	–	–	–
